Results collected from several papers.
Each line is one published result; the experiments were not run side by side.
Target: Mitogen-activated protein kinase 9 (MAPK9, Homo sapiens, UniProt P45984)

SMILES	test	setting	endpoint	value
Nc1nc(NC2CCCCC2)sc1C(=O)c1ccccc1	enzyme activity, inhibitor	10 µM	remaining activity	39%
N#CCCc1ccc2c(c1)-c1[nH]c3ccc([N+](=O)[O-])cc3c1CC(=O)N2	cell-free assay	0.5 µM	remaining signal	97.1%
COc1cc2ncnc(Nc3ccc(Oc4ccccc4)c(C)c3C)c2cc1OC	enzyme activity, inhibitor	1 µM	inhibition	7%
CC(C)(C)c1nc2c(s1)c1nc(N)ncc1c1ccc(NS(=O)(=O)c3c(F)cccc3F)c(F)c12	enzyme activity, inhibitor, radiometric	1 µM	remaining activity	95%
Cc1ccc(C(=O)Nc2ccc(CN3CCN(C)CC3)c(C(F)(F)F)c2)cc1C#Cc1cnc2cccnn12	enzyme activity, inhibitor	23.5 nM	remaining activity	62%
CNC(=O)Nc1ccc2c(c1)CC[C@@]21OC(=O)N(CC(=O)N(Cc2ccc(F)cc2)[C@@H](C)C(F)(F)F)C1=O	cell-free assay, competition with immobilised ligand	1 µM	remaining binding	70%
Cc1cc(NC(=O)c2cccc3cc(-c4cccc5[nH]nc(N)c45)ccc23)ccc1F	enzyme activity, inhibitor	0.1 µM	activity vs control	86%
O=C(Nc1cnn(-c2csc(C(=O)NC3COC3)c2)c1)Nc1ccccc1Cl	enzyme activity, inhibitor	5 µM	remaining activity	34.1%
COc1cc(Nc2cnc(C#N)c(O[C@H](C)CN(C)C)n2)ncc1-c1cnn(C)c1	enzyme activity, inhibitor, radiometric	1 µM	remaining activity	98%
CCC1(CC)NC(=O)c2c(c3ccc(Cl)c(Cl)c3n2C)C1C#N (stereo not shown)	thermal stability, DSF	10 µM	ΔTm	0.1 °C
COCCOc1nc(-c2ccc(Cl)nc2)nc2c1CN(C(=O)c1ncn3ccccc13)CC2	cell-free assay, competition with immobilised ligand	0.1 µM	remaining binding	76%
O=C1NC(=O)c2cc(Nc3ccc(F)cc3)c(Nc3ccc(F)cc3)cc21	cell-free assay	0.5 µM	remaining signal	61.4%
CNC(=O)c1cc(Oc2ccc(NC(=O)Nc3ccc(Cl)c(C(F)(F)F)c3)cc2)ccn1	enzyme activity, inhibitor	0.3 µM	inhibition	7%
N#Cc1ccc(Nc2ccc3[nH]c(=O)[nH]c3c2)c(Cl)c1	cell-free assay, competition with immobilised ligand	1 µM	remaining binding	100%
FC(F)c1nc2ccccc2n1-c1nc(N2CCOCC2)nc(N2CCOCC2)n1	enzyme activity, inhibitor	10 µM	remaining activity	87%
Cc1nccc(COC(=O)N2C[C@@H]3[C@@H](CNC(=O)c4ccc5[nH]nnc5c4)[C@@H]3C2)n1	cell-free assay, competition with immobilised ligand	1 µM	remaining binding	95%
Oc1cccc(-c2nc(N3CCOCC3)c3oc4ncccc4c3n2)c1	cell-free assay	0.5 µM	remaining signal	89.4%
Cc1cnc(NC2CCOCC2)nc1-n1cnc(C(=O)NC(CN)c2cc(F)cc(Cl)c2)c1 (stereo not shown)	enzyme activity, inhibitor, radiometric	1 µM	remaining activity	72%
Cn1c2c(Cl)c(Cl)ccc2c2cn[nH]c(=O)c21	thermal stability, DSF	10 µM	ΔTm	0 °C
CC1=C(C#N)[C@@H](c2ccc3[nH]nc(C)c3c2)C(C#N)=C(c2ccc(Cl)cc2)N1	cell-free assay, competition with immobilised ligand	1 µM	remaining binding	89.5%
CC1(C)NC(=O)c2[nH]c3c(Cl)c(Cl)ccc3c2C1C#N (stereo not shown)	thermal stability, DSF	10 µM	ΔTm	0.8 °C
CNC(=O)c1ccc(Nc2ncc(C(F)(F)F)c(NCc3nccnc3N(C)S(C)(=O)=O)n2)cc1	cell-free assay, competition with immobilised ligand	0.1 µM	remaining binding	95%
